Data from ChEMBL document CHEMBL1139866, “Synthesis and antimalarial property of orally active phenoxazinium salts” (J Med Chem, 2007).
pEC50: −log10 of the molar value.

Legend:
Plasmodium berghei [1] = experiment: Antimalarial activity against Plasmodium berghei NK65 infected ICR mice (Mus musculus) as reduced parasitaemia at 5 mg/kg intraperitoneal dose on day 4; type: functional; set-up: scale not given: the % may be the effect or the level left
In short: (§1)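 Peters' four-day suppressive test with P. berghei NK-65 (drug-sensitive) in groups of five ICR mice, dosed intraperitoneally once daily for 4 days. Parasitemia on day 4 is compared with untreated infected controls to give % suppression. Survival is followed after treatment as mean survival days, observed up to day 30.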

Mus musculus [2] = experiment: Effect on survival of Plasmodium berghei NK65 infected ICR mice (Mus musculus) assessed as mean survival days at 5 mg/kg, intraperitoneal after 4 days; type: functional
In short: (§2)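 Peters' four-day suppressive test in groups of five ICR mice infected with drug-sensitive P. berghei NK-65. Compound given ip once daily for 4 days. Day-4 parasitemia compared with untreated controls to give % suppression. Mice observed after the end of treatment to record mean survival days and the number alive on day 30.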

[3] = Ratio of EC50 for rat L6 cells to EC50 for Plasmodium falciparum K1; type: functional
In short: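 Selectivity index is the EC50 against rat skeletal myoblast L-6 cells divided by the in vitro EC50 against chloroquine-resistant P. falciparum K1, which was assayed by the Desjardins method.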

Plasmodium falciparum = experiment: Antimalarial activity against chloroquine-resistant Plasmodium falciparum K1 after 48 hrs; type: functional, organism-based; conditions: Plasmodium falciparum, K1, 48 h
Plasmodium berghei [4] = experiment: Antimalarial activity against Plasmodium berghei NK65 infected ICR mice (Mus musculus) as reduced parasitaemia on 10 mg/kg intraperitoneal dose on day 4; set-up: scale not given: the % may be the effect or the level left
Mus musculus [5] = experiment: Effect on survival of Plasmodium berghei NK65 infected ICR mice (Mus musculus) assessed as mean survival days at 10 mg/kg, intraperitoneal after 4 days; type: functional; in short: as §2
Mus musculus [6] = experiment: Survival of Plasmodium berghei NK65 infected ICR mice (Mus musculus) at 20 mg/kg, intraperitoneal after 4 days; type: functional; in short: as §2
Plasmodium berghei [7] = experiment: Antimalarial activity against Plasmodium berghei NK65 infected ICR mice (Mus musculus) as reduced parasitaemia after 2.5 mg/kg intraperitoneal dose on day 4; type: functional; set-up: scale not given: the % may be the effect or the level left; in short: as §1
Plasmodium berghei [8] = experiment: Antimalarial activity against Plasmodium berghei NK65 infected ICR mice (Mus musculus) as reduced parasitaemia after 20 mg/kg intraperitoneal dose on day 4; type: functional; set-up: scale not given: the % may be the effect or the level left; in short: as §1
Mus musculus [9] = experiment: Effect on survival of Plasmodium berghei NK65 infected ICR mice (Mus musculus) assessed as mean survival days at 20 mg/kg, intraperitoneal after 4 days; type: functional; in short: as §2
Mus musculus [10] = experiment: Effect on survival of Plasmodium berghei NK65 infected ICR mice (Mus musculus) assessed as mean survival days at 2.5 mg/kg, intraperitoneal after 4 days; type: functional; in short: as §2

SMILES	Activity (Plasmodium berghei [1]) [%]	Mean survival days (Mus musculus [2]) [days]	Ratio [3]	pEC50 (Plasmodium falciparum)	Activity (Plasmodium berghei [4]) [%]	Mean survival days (Mus musculus [5]) [days]	Activity (Mus musculus [6]) [%]	Activity (Plasmodium berghei [7]) [%]	Activity (Plasmodium berghei [8]) [%]	Mean survival days (Mus musculus [9]) [days]	Mean survival days (Mus musculus [10]) [days]
CN(C)c1cc(O)c2nc3ccc(=[N+](C)C)cc-3oc2c1.[Cl-]	4.2	5.3	–	–	–	–	–	–	–	–	–
CN1CCN(c2cc(O)c3nc4ccc(=[N+](C)C)cc-4oc3c2)CC1.[Cl-]	17.4	5.3	440	6.70	–	–	–	–	–	–	–
CCN(C)c1ccc2nc3ccc(=[N+](C)C)cc-3oc2c1.[O-][Cl+3]([O-])([O-])[O-]	71.7	6.7	–	–	–	–	–	–	–	–	–
CCCCN(CCCC)c1ccc2nc3ccc(=[N+](CC)CC)cc-3oc2c1.[Cl-]	83.1	16	350	8.62	–	–	–	–	–	–	–
CCCCN(CCCC)c1ccc2nc3ccc(=[N+](C)C)cc-3oc2c1.[O-][Cl+3]([O-])([O-])[O-]	90.3	11.4	–	–	–	–	–	–	–	–	–
CCN(CC)CCCC(C)Nc1ccnc2cc(Cl)ccc12 (configuration not stated) [CHLOROQUINE]	–	–	32	5.82	90.6	22.7	–	–	–	–	–
CCN(CC)c1ccc2nc3ccc(=[N+](C)C)cc-3oc2c1.[Cl-]	85.3	10	–	–	99.9	13	40	58.7	100	>17	7.8
